{"source": "ChEMBL document CHEMBL1811823", "about": "“Quinazolinone linked pyrrolo[2,1-c][1,4]benzodiazepine (PBD) conjugates: Design, synthesis and biological evaluation as potential anticancer agents” (2010)", "key": {"OVCAR-3": {"tested_on": "OVCAR-3", "test": "Growth inhibition of human OVCAR3 cells by NCI anti-cancer screening method", "format": "functional"}, "A-375 [1]": {"tested_on": "A-375", "test": "Increase in cytochrome C release in human A375 cells at 4 uM after 24 hrs by Western blot", "format": "functional, cell-based", "how_it_was_run": "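Western blot of A375 cell lysates after 24 h exposure at 4 µM, with 30 µg protein/lane on 12% SDS-PAGE and transfer to PVDF. Probed overnight at 4 °C with anti-cytochrome c (1:500), then HRP secondary and chemiluminescence. β-actin was the loading control; untreated and DMSO-only cells served as controls.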"}, "CAKI-1": {"tested_on": "CAKI-1", "test": "Growth inhibition of human Caki1 cells by NCI anti-cancer screening method", "format": "functional"}, "786-0": {"tested_on": "786-0", "test": "Growth inhibition of human 786-0 cells by NCI anti-cancer screening method", "format": "functional"}, "HOP-92": {"tested_on": "HOP-92", "test": "Growth inhibition of human HOP92 cells by NCI anti-cancer screening method", "format": "functional"}, "A-375 [2]": {"tested_on": "A-375", "test": "Cytotoxicity against human A375 cells assessed as cell viability after 24 hrs by MTT assay", "format": "functional", "how_it_was_run": "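A375 cells seeded at 10,000/well, incubated overnight, then treated for 24 h. MTT added at 10% of culture volume for 2 h at 37 °C. Formazan dissolved in 20% SDS/50% DMF overnight at 37 °C; absorbance read at 570 nm against a medium blank. Viability expressed as percent of untreated cells.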"}, "A-375 [3]": {"tested_on": "A-375", "test": "Increase in active PARP cleavage product (85kDa) level in human A375 cells at 4 uM after 24 hrs by Western blot", "format": "functional, cell-based", "how_it_was_run": "(§1)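 A375 cells were exposed 24 h at 4 µM. Lysates (30 µg/lane) were run on 12% SDS-PAGE and transferred to PVDF, then probed overnight at 4 °C with anti-cleaved caspase-3 (1:200, detects 21 kDa) or anti-PARP (1:2000, detects 113 and 85 kDa). HRP secondary and chemiluminescence were used. β-tubulin was the loading control; untreated and DMSO controls were included.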"}, "A-375 [4]": {"tested_on": "A-375", "test": "Decrease in Bcl-2 mRNA expression in human A375 cells at 4 uM after 24 hrs by RT-PCR"}, "UO-31": {"tested_on": "UO-31", "test": "Growth inhibition of human UO31 cells by NCI anti-cancer screening method", "format": "functional"}, "DU-145": {"tested_on": "DU-145", "test": "Growth inhibition of human DU145 cells by NCI anti-cancer screening method", "format": "functional"}, "A498": {"tested_on": "A498", "test": "Growth inhibition of human A498 cells by NCI anti-cancer screening method", "format": "functional"}, "A-375 [5]": {"tested_on": "A-375", "test": "Increase in p27 protein expression in human A375 cells at 4 uM after 24 hrs by Western blot", "format": "functional, cell-based", "how_it_was_run": "(§2)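 A375 cells (DMEM, 10% FCS, 37 °C, 5% CO2) were treated at 4 µM for 24 h. Lysates were loaded at 30 µg protein/lane on 12% SDS-PAGE and transferred to PVDF. Membranes were blocked 2 h in TBST, incubated with primary antibody overnight at 4 °C (p53 1:100, p27 1:500, NF-κB p65 1:500), then HRP secondary 1 h, with chemiluminescent detection. β-actin was the loading control; untreated and DMSO controls were run.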"}, "U-251": {"tested_on": "U-251", "test": "Growth inhibition of human U251 cells by NCI anti-cancer screening method", "format": "functional"}, "A-375 [6]": {"tested_on": "A-375", "test": "Cell cycle arrest in human A375 cells assessed as decrease in G2/M phase at 4 uM after 24 hrs by propidium iodide staining based flow cytometry", "format": "functional", "parameters": "scale not given: the % may be the effect or the level left", "how_it_was_run": "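A375 melanoma cells (DMEM, 10% FCS, 37 °C, 5% CO2) seeded at 5×10^5 per dish and grown 24 h, then exposed to 0–4 µM for 24 h. Harvested with trypsin-EDTA, fixed in ice-cold 70% ethanol, RNase A treated (1 mg/ml, 37 °C, 30 min), stained with propidium iodide and analysed by flow cytometry for phase distribution.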"}, "A-375 [7]": {"tested_on": "A-375", "test": "Increase in active caspase-3 protein level in human A375 cells at 4 uM after 24 hrs by Western blot", "format": "functional, cell-based", "how_it_was_run": "as §1"}, "NCI": {"tested_on": "NCI", "test": "Growth inhibition of human […] cells by NCI anti-cancer screening method", "format": "functional"}, "SNB-75": {"tested_on": "SNB-75", "test": "Growth inhibition of human SNB75 cells by NCI anti-cancer screening method", "format": "functional"}, "HCC 2998": {"tested_on": "HCC 2998", "test": "Growth inhibition of human HCC2998 cells by NCI anti-cancer screening method", "format": "functional"}, "IGROV-1": {"tested_on": "IGROV-1", "test": "Growth inhibition of human IGROV1 cells by NCI anti-cancer screening method", "format": "functional"}, "ACHN": {"tested_on": "ACHN", "test": "Growth inhibition of human ACHN cells by NCI anti-cancer screening method", "format": "functional"}, "UACC-257": {"tested_on": "UACC-257", "test": "Growth inhibition of human UACC257 cells by NCI anti-cancer screening method", "format": "functional"}, "PC-3": {"tested_on": "PC-3", "test": "Growth inhibition of human PC3 cells by NCI anti-cancer screening method", "format": "functional"}, "NCI/ADR-RES": {"tested_on": "NCI/ADR-RES", "test": "Growth inhibition of human NCI/ADR-RES cells by NCI anti-cancer screening method", "format": "functional"}, "NCI-H322M": {"tested_on": "NCI-H322M", "test": "Growth inhibition of human NCI-H322M cells by NCI anti-cancer screening method", "format": "functional"}, "LOX IMVI": {"tested_on": "LOX IMVI", "test": "Growth inhibition of human LOXIMVI cells by NCI anti-cancer screening method", "format": "functional"}, "EKVX": {"tested_on": "EKVX", "test": "Growth inhibition of human EKVX cells by NCI anti-cancer screening method", "format": "functional"}, "SK-OV-3": {"tested_on": "SK-OV-3", "test": "Growth inhibition of human SKOV3 cells by NCI anti-cancer screening method", "format": "functional"}, "SR": {"tested_on": "SR", "test": "Growth inhibition of human SR cells by NCI anti-cancer screening method", "format": "functional"}, "A-375 [8]": {"tested_on": "A-375", "test": "Induction of apoptosis in human A375 cells assessed as sub-G1 phase accumulation at 4 uM after 24 hrs by propidium iodide staining based flow cytometry", "format": "functional", "how_it_was_run": "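A375 cells (5×10^5 per 60 mm dish) were grown 24 h, then treated 24 h at 0–4 µM. Cells were harvested with trypsin-EDTA, fixed in ice-cold 70% ethanol for 30 min at 4 °C, treated with RNase A (1 mg/ml) for 30 min at 37 °C, and stained with propidium iodide. Cell-cycle distribution, including the sub-G1 fraction, was measured by flow cytometry. DMSO-exposed cells were the control.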"}, "Nucleic Acid": {"tested_on": "Nucleic Acid", "test": "Binding affinity to calf thymus DNA assessed as change in melting temperature at 20 uM at pH 7 incubated for 18 hrs at 37 degC by thermal denaturation assay", "format": "nucleic-acid assay", "conditions": "Bos taurus", "how_it_was_run": "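CT-DNA (100 µM in phosphate) with 20 µM ligand, 1:5 [PBD]/[DNA], in 10 mM sodium phosphate/1 mM Na2EDTA buffer pH 7.00. Ligand added from methanol solution; incubated at 37 °C for 0 or 18 h. A260 monitored while heating 1 °C/min over 40–90 °C. Tm taken from d(A260)/dT maxima; ΔTm = Tm(DNA+PBD) − Tm(DNA alone). Values are means of at least three determinations, corrected for methanol cosolvent.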"}, "SF-268": {"tested_on": "SF-268", "test": "Growth inhibition of human SF268 cells by NCI anti-cancer screening method", "format": "functional"}, "OVCAR-5": {"tested_on": "OVCAR-5", "test": "Growth inhibition of human OVCAR5 cells by NCI anti-cancer screening method", "format": "functional"}, "A-375 [9]": {"tested_on": "A-375", "test": "Increase in p53 protein expression in human A375 cells at 4 uM after 24 hrs by Western blot", "format": "functional, cell-based", "how_it_was_run": "as §2"}, "OVCAR-4": {"tested_on": "OVCAR-4", "test": "Growth inhibition of human OVCAR4 cells by NCI anti-cancer screening method", "format": "functional"}}, "note": "Calls of active or inactive are those of the source. No cut-off for these calls is given here."}
{"compound": "COc1cc2c(cc1OCCCCCOc1ccc(-n3c(C)nc4ccccc4c3=O)cc1)N=C[C@@H]1CCCN1C2=O", "values": [{"measurement": "GI50", "setting": "OVCAR-3", "value": 200, "unit": "nM"}, {"measurement": "Activity", "setting": "A-375 [1]", "value": "Active"}, {"measurement": "GI50", "setting": "CAKI-1", "value": 190, "unit": "nM"}, {"measurement": "GI50", "setting": "786-0", "value": 170, "unit": "nM"}, {"measurement": "GI50", "setting": "HOP-92", "value": 350, "unit": "nM"}, {"measurement": "Activity", "setting": "A-375 [2]", "value": 49.01, "unit": "%"}, {"measurement": "Activity", "setting": "A-375 [3]", "value": "Active"}, {"measurement": "Decrease in Bcl-2 mRNA expression", "setting": "A-375 [4]", "value": "Active"}, {"measurement": "GI50", "setting": "UO-31", "value": 360, "unit": "nM"}, {"measurement": "GI50", "setting": "DU-145", "value": 260, "unit": "nM"}, {"measurement": "GI50", "setting": "A498", "value": 160, "unit": "nM"}, {"measurement": "Activity", "setting": "A-375 [5]", "value": "Active"}, {"measurement": "GI50", "setting": "U-251", "value": 160, "unit": "nM"}, {"measurement": "Activity", "setting": "A-375 [6]", "value": 9.15, "unit": "%"}, {"measurement": "Activity", "setting": "A-375 [7]", "value": "Active"}, {"measurement": "GI50", "setting": "NCI", "value": 190, "unit": "nM"}, {"measurement": "GI50", "setting": "SNB-75", "value": 380, "unit": "nM"}, {"measurement": "GI50", "setting": "HCC 2998", "value": 260, "unit": "nM"}, {"measurement": "GI50", "setting": "IGROV-1", "value": 180, "unit": "nM"}, {"measurement": "GI50", "setting": "ACHN", "value": 290, "unit": "nM"}, {"measurement": "GI50", "setting": "UACC-257", "value": 390, "unit": "nM"}, {"measurement": "GI50", "setting": "PC-3", "value": 290, "unit": "nM"}, {"measurement": "GI50", "setting": "NCI/ADR-RES", "value": 1730, "unit": "nM"}, {"measurement": "GI50", "setting": "NCI-H322M", "value": 260, "unit": "nM"}, {"measurement": "GI50", "setting": "LOX IMVI", "value": 150, "unit": "nM"}, {"measurement": "GI50", "setting": "EKVX", "value": 870, "unit": "nM"}, {"measurement": "GI50", "setting": "SK-OV-3", "value": 430, "unit": "nM"}, {"measurement": "GI50", "setting": "SR", "value": 110, "unit": "nM"}, {"measurement": "Activity", "setting": "A-375 [8]", "value": 31.52, "unit": "%"}, {"measurement": "ΔTm", "setting": "Nucleic Acid", "value": 2.3, "unit": "°C"}, {"measurement": "GI50", "setting": "SF-268", "value": 260, "unit": "nM"}, {"measurement": "GI50", "setting": "OVCAR-5", "value": 330, "unit": "nM"}, {"measurement": "Activity", "setting": "A-375 [9]", "value": "Active"}, {"measurement": "GI50", "setting": "OVCAR-4", "value": 370, "unit": "nM"}]}
